Results reported in ChEMBL document CHEMBL1129275, “Synthesis and in vitro and in vivo characteristics of an iodinated analogue of the beta-adrenoceptor antagonist carazolol” (J Med Chem, 1996).

Tests used:
Oryctolagus cuniculus [1] = test: Biodistribution pattern of [123I]- ligand was evaluated in intestine of anesthetized rabbit after Intravenous injection of 50 uCi after 6 hr; assay type: ADME, organism-based; conditions: in vivo
How it was run: (§1)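 Male New Zealand white rabbits, 2.5–3.5 kg, anesthetized with 5 mg/kg xylazine plus 30 mg/kg ketamine im. Each received 50 uCi radioligand (specific activity > 5000 Ci/mmol) iv via ear vein. Animals were killed with 200 mg/kg pentobarbital im at the set time. Blood was drawn by intracardiac puncture and organs weighed. Gamma counting was decay-corrected, expressed as %ID x kg body weight/g tissue, mean ± SEM, n = 3/time point.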

Oryctolagus cuniculus [2] = test: Biodistribution pattern of [123I]- ligand was evaluated in muscle of anesthetized rabbit after Intravenous injection of 50 uCi after 5 min; assay type: ADME, organism-based, Muscle tissue; conditions: in vivo
How it was run: (§2)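 Male New Zealand white rabbits (2.5–3.5 kg), anesthetized with xylazine 5 mg/kg plus ketamine 30 mg/kg im, given 50 µCi radioligand (specific activity >5000 Ci/mmol) iv via ear vein. Euthanized at set times by pentobarbital 200 mg/kg im, n = 3/time point. Organs removed and weighed, gamma-counted, decay/weight corrected; expressed as % ID x kg body weight/g tissue, mean ± SEM.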

Oryctolagus cuniculus [3] = test: Biodistribution pattern of [123I]- ligand was evaluated in muscle of anesthetized rabbit after Intravenous injection of 50 uCi after 24 hr; assay type: ADME, organism-based, Muscle tissue; conditions: in vivo; how it was run: as §1
Oryctolagus cuniculus [4] = test: Biodistribution pattern of [123I]- ligand was evaluated in left ventricular muscle of anesthetized rabbit after Intravenous injection of 50 uCi after 1 hr; assay type: ADME, organism-based, Muscle tissue; conditions: in vivo; how it was run: as §1
Oryctolagus cuniculus [5] = test: Cerebral biodistribution pattern of [123I]- ligand was evaluated in pituitary gland of anesthetized rabbit after Intravenous injection of 50 uCi after 24 hr; assay type: ADME, organism-based; conditions: in vivo; how it was run: as §2
Oryctolagus cuniculus [6] = test: Biodistribution pattern of [123I]- ligand was evaluated in left ventricular muscle of anesthetized rabbit after Intravenous injection of 50 uCi after 24 hr; assay type: ADME, organism-based, Muscle tissue; conditions: in vivo; how it was run: as §1
Oryctolagus cuniculus [7] = test: Biodistribution pattern of [123I]- ligand was evaluated in fat of anesthetized rabbit after Intravenous injection of 50 uCi after 1 hr; assay type: ADME, organism-based, Adipose tissue; conditions: in vivo; how it was run: as §1
Oryctolagus cuniculus [8] = test: Biodistribution pattern of [123I]- ligand was evaluated in muscle of anesthetized rabbit after Intravenous injection of 50 uCi after 2 hr; assay type: ADME, organism-based, Muscle tissue; conditions: in vivo; how it was run: as §1
Oryctolagus cuniculus [9] = test: Biodistribution pattern of [123I]- ligand was evaluated in intestine of anesthetized rabbit after Intravenous injection of 50 uCi after 24 hr; assay type: ADME, organism-based; conditions: in vivo; how it was run: as §1
Oryctolagus cuniculus [10] = test: Cerebral biodistribution pattern of [123I]- ligand was evaluated in frontal cortex of anesthetized rabbit after Intravenous injection of 50 uCi after 4 hr; assay type: ADME, organism-based; conditions: in vivo; how it was run: as §2
Oryctolagus cuniculus [11] = test: Biodistribution pattern of [123I]- ligand was evaluated in left ventricular muscle of anesthetized rabbit after Intravenous injection of 50 uCi after 30 min; assay type: ADME, organism-based, Muscle tissue; conditions: in vivo, 0.5 h; how it was run: as §1
Oryctolagus cuniculus [12] = test: Cerebral biodistribution pattern of [123I]- ligand was evaluated in pituitary gland of anesthetized rabbit after Intravenous injection of 50 uCi after 6 hr; assay type: ADME, organism-based; conditions: in vivo; how it was run: as §2
Oryctolagus cuniculus [13] = test: Cerebral biodistribution pattern of [123I]- ligand was evaluated in hypothalamus of anesthetized rabbit after Intravenous injection of 50 uCi after 6 hr; assay type: ADME, organism-based; conditions: in vivo; how it was run: as §2
Oryctolagus cuniculus [14] = test: Cerebral biodistribution pattern of [123I]- ligand was evaluated in thalamus of anesthetized rabbit after Intravenous injection of 50 uCi after 6 hr; assay type: ADME, organism-based; conditions: in vivo
How it was run: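 Male New Zealand white rabbits (2.5–3.5 kg) anesthetized with xylazine 5 mg/kg plus ketamine 30 mg/kg im; 50 uCi radioligand (specific activity > 5000 Ci/mmol) given iv via ear vein. Euthanized by pentobarbital 200 mg/kg im at set times up to 24 h (n = 3/time point). Brain regions weighed and gamma-counted, decay-corrected, expressed as % ID x kg body weight/g tissue, mean ± SEM.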

Oryctolagus cuniculus [15] = test: Biodistribution pattern of [123I]- ligand was evaluated in left atrial muscle of anesthetized rabbit after Intravenous injection of 50 uCi after 5 min; assay type: ADME, organism-based, Muscle tissue; conditions: in vivo; how it was run: as §1
Oryctolagus cuniculus [16] = test: Biodistribution pattern of [123I]- ligand was evaluated in right ventricular muscle of anesthetized rabbit after Intravenous injection of 50 uCi after 24 hr; assay type: ADME, organism-based, Muscle tissue; conditions: in vivo; how it was run: as §2
Oryctolagus cuniculus [17] = test: Cerebral biodistribution pattern of [123I]- ligand was evaluated in cerebellum of anesthetized rabbit after Intravenous injection of 50 uCi after 4 hr; assay type: ADME, organism-based; conditions: in vivo; how it was run: as §2
Oryctolagus cuniculus [18] = test: Biodistribution pattern of [123I]- ligand was evaluated in spleen of anesthetized rabbit after Intravenous injection of 50 uCi after 4 hr; assay type: ADME, organism-based; conditions: in vivo; how it was run: as §2
Oryctolagus cuniculus [19] = test: […] biodistribution pattern of [123I]- ligand was evaluated in kidney of anesthetized rabbit after Intravenous injection of 50 uCi after 24 hr; assay type: ADME, organism-based; conditions: in vivo; how it was run: as §2
Oryctolagus cuniculus [20] = test: Biodistribution pattern of [123I]- ligand was evaluated in liver of anesthetized rabbit after Intravenous injection of 50 uCi after 5 min; assay type: ADME, organism-based; conditions: in vivo; how it was run: as §1
Oryctolagus cuniculus [21] = test: Biodistribution pattern of [123I]- ligand was evaluated in blood of anesthetized rabbit after Intravenous injection of 50 uCi after 5 min; assay type: ADME, organism-based; conditions: in vivo; how it was run: as §1
Oryctolagus cuniculus [22] = test: Biodistribution pattern of [123I]- ligand was evaluated in fat of anesthetized rabbit after Intravenous injection of 50 uCi after 2 hr; assay type: ADME, organism-based, Adipose tissue; conditions: in vivo; how it was run: as §1
Oryctolagus cuniculus [23] = test: […] biodistribution pattern of [123I]- ligand was evaluated in kidney of anesthetized rabbit after Intravenous injection of 50 uCi after 2 hr; assay type: ADME, organism-based; conditions: in vivo; how it was run: as §2
Oryctolagus cuniculus [24] = test: Biodistribution pattern of [123I]- ligand was evaluated in spleen of anesthetized rabbit after Intravenous injection of 50 uCi after 5 min; assay type: ADME, organism-based; conditions: in vivo; how it was run: as §2
Oryctolagus cuniculus [25] = test: Biodistribution pattern of [123I]- ligand was evaluated in left ventricular muscle of anesthetized rabbit after Intravenous injection of 50 uCi after 2 hr; assay type: ADME, organism-based, Muscle tissue; conditions: in vivo; how it was run: as §1
Oryctolagus cuniculus [26] = test: Cerebral biodistribution pattern of [123I]- ligand was evaluated in thalamus of anesthetized rabbit after Intravenous injection of 50 uCi after 4 hr; assay type: ADME, organism-based; conditions: in vivo; how it was run: as §2
Oryctolagus cuniculus [27] = test: Biodistribution pattern of [123I]- ligand was evaluated in muscle of anesthetized rabbit after Intravenous injection of 50 uCi after 6 hr; assay type: ADME, organism-based, Muscle tissue; conditions: in vivo; how it was run: as §2
Oryctolagus cuniculus [28] = test: Cerebral biodistribution pattern of [123I]- ligand was evaluated in pituitary gland of anesthetized rabbit after Intravenous injection of 50 uCi after 5 min; assay type: ADME, organism-based; conditions: in vivo; how it was run: as §2
Oryctolagus cuniculus [29] = test: Cerebral biodistribution pattern of [123I]- ligand was evaluated in cerebellum of anesthetized rabbit after Intravenous injection of 50 uCi after 30 min; assay type: ADME, organism-based; conditions: in vivo, 0.5 h; how it was run: as §2
Oryctolagus cuniculus [30] = test: Cerebral biodistribution pattern of [123I]- ligand was evaluated in frontal cortex of anesthetized rabbit after Intravenous injection of 50 uCi after 2 hr; assay type: ADME, organism-based; conditions: in vivo; how it was run: as §2
Oryctolagus cuniculus [31] = test: Biodistribution pattern of [123I]- ligand was evaluated in muscle of anesthetized rabbit after Intravenous injection of 50 uCi after 4 hr; assay type: ADME, organism-based, Muscle tissue; conditions: in vivo; how it was run: as §1
Oryctolagus cuniculus [32] = test: Cerebral biodistribution pattern of [123I]- ligand was evaluated in hypothalamus of anesthetized rabbit after Intravenous injection of 50 uCi after 2 hr; assay type: ADME, organism-based; conditions: in vivo; how it was run: as §2
Oryctolagus cuniculus [33] = test: Biodistribution pattern of [123I]- ligand was evaluated in liver of anesthetized rabbit after Intravenous injection of 50 uCi after 6 hr; assay type: ADME, organism-based; conditions: in vivo; how it was run: as §1
Oryctolagus cuniculus [34] = test: Biodistribution pattern of [123I]- ligand was evaluated in lung of anesthetized rabbit after Intravenous injection of 50 uCi after 2 hr; assay type: ADME, organism-based; conditions: in vivo; how it was run: as §1
Oryctolagus cuniculus [35] = test: Biodistribution pattern of [123I]- ligand was evaluated in liver of anesthetized rabbit after Intravenous injection of 50 uCi after 4 hr; assay type: ADME, organism-based; conditions: in vivo; how it was run: as §1
Oryctolagus cuniculus [36] = test: Biodistribution pattern of [123I]- ligand was evaluated in kidney of anesthetized rabbit after Intravenous injection of 50 uCi after 30 min; assay type: ADME, organism-based; conditions: in vivo, 0.5 h; how it was run: as §1

ID x kg of body weight/g of tissue (Oryctolagus cuniculus [1]): 0.05% | ID x kg of body weight/g of tissue (Oryctolagus cuniculus [2]): 0.08% | ID x kg of body weight/g of tissue (Oryctolagus cuniculus [3]): 0.05% | ID x kg of body weight/g of tissue (Oryctolagus cuniculus [4]): 0.2% | ID x kg of body weight/g of tissue (Oryctolagus cuniculus [5]): 0.03% | ID x kg of body weight/g of tissue (Oryctolagus cuniculus [6]): 0.02% | ID x kg of body weight/g of tissue (Oryctolagus cuniculus [7]): 0.06% | ID x kg of body weight/g of tissue (Oryctolagus cuniculus [8]): 0.05% | ID x kg of body weight/g of tissue (Oryctolagus cuniculus [9]): 0.02% | ID x kg of body weight/g of tissue (Oryctolagus cuniculus [10]): 0.06% | ID x kg of body weight/g of tissue (Oryctolagus cuniculus [11]): < 0.26% | ID x kg of body weight/g of tissue (Oryctolagus cuniculus [12]): 0.06% | ID x kg of body weight/g of tissue (Oryctolagus cuniculus [13]): 0.03% | ID x kg of body weight/g of tissue (Oryctolagus cuniculus [14]): 0.03% | ID x kg of body weight/g of tissue (Oryctolagus cuniculus [15]): 0.36% | ID x kg of body weight/g of tissue (Oryctolagus cuniculus [16]): 0.02% | ID x kg of body weight/g of tissue (Oryctolagus cuniculus [17]): 0.13% | ID x kg of body weight/g of tissue (Oryctolagus cuniculus [18]): 0.1% | ID x kg of body weight/g of tissue (Oryctolagus cuniculus [19]): 0.02% | ID x kg of body weight/g of tissue (Oryctolagus cuniculus [20]): 0.14% | ID x kg of body weight/g of tissue (Oryctolagus cuniculus [21]): 0.03% | ID x kg of body weight/g of tissue (Oryctolagus cuniculus [22]): 0.04% | ID x kg of body weight/g of tissue (Oryctolagus cuniculus [23]): 0.11% | ID x kg of body weight/g of tissue (Oryctolagus cuniculus [24]): 0.39% | ID x kg of body weight/g of tissue (Oryctolagus cuniculus [25]): 0.2% | ID x kg of body weight/g of tissue (Oryctolagus cuniculus [26]): 0.03% | ID x kg of body weight/g of tissue (Oryctolagus cuniculus [27]): 0.04% | ID x kg of body weight/g of tissue (Oryctolagus cuniculus [28]): 0.5% | ID x kg of body weight/g of tissue (Oryctolagus cuniculus [29]): < 0.15% | ID x kg of body weight/g of tissue (Oryctolagus cuniculus [30]): 0.09% | ID x kg of body weight/g of tissue (Oryctolagus cuniculus [31]): 0.04% | ID x kg of body weight/g of tissue (Oryctolagus cuniculus [32]): 0.05% | ID x kg of body weight/g of tissue (Oryctolagus cuniculus [33]): 0.03% | ID x kg of body weight/g of tissue (Oryctolagus cuniculus [34]): 1.29% | ID x kg of body weight/g of tissue (Oryctolagus cuniculus [35]): 0.04% | ID x kg of body weight/g of tissue (Oryctolagus cuniculus [36]): < 0.29%
Compound: CC(C)(/C=C/I)NC[C@H](O)COc1cccc2[nH]c3ccccc3c12
